Source: ChEMBL document CHEMBL3091299, “Adamantyl derivative as a potent inhibitor of Plasmodium FK506 binding protein 35” (ACS Med Chem Lett, 2013)
Activity calls are given as the source filed them. The calls are words filed in the database; no cut-off is given here.

Assays:
Plasmodium falciparum [1] = experiment: Antimicrobial activity against mid-ring stage Plasmodium falciparum 3D7 infected in erythrocytes assessed as reduction in parasitemia at 500 nM after 8 hrs by Giemsa-staining based microscopy relative to control; format: functional, organism-based
Outline: (§1)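 Highly synchronized ring-infected erythrocytes (3D7) followed over one full 48 h intraerythrocytic cycle with inhibitor, chloroquine, artemisinin, or no treatment. Parasitaemia (%) and morphology were scored from Giemsa-stained smears every 8 h, with untreated parasites as reference.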

Plasmodium falciparum [2] = experiment: Antimicrobial activity against Plasmodium falciparum 3D7 infected in erythrocytes assessed as ring-stage maturation at 500 nM after 4 to 24 hrs by Giemsa-staining based microscopy relative to control; format: functional, organism-based
Plasmodium falciparum [3] = experiment: Antimicrobial activity against Plasmodium falciparum 3D7 infected in erythrocytes assessed as disintegration of trophozoite-stage maturation at 500 nM after 16 hrs by Giemsa-staining based microscopy relative to control; format: functional, organism-based
Plasmodium falciparum [4] = experiment: Antimicrobial activity against mid-ring stage Plasmodium falciparum 3D7 infected in erythrocytes assessed as reduction in trophozoite stage development at 500 nM after 16 to 24 hrs by Giemsa-staining based microscopy relative to control; format: functional, organism-based; outline: as §1
Plasmodium falciparum [5] = experiment: Antimicrobial activity against mid-ring stage Plasmodium falciparum 3D7 infected in erythrocytes assessed as change in parasite morphology at 500 nM after 8 hrs by Giemsa-staining based microscopy relative to control; format: functional, organism-based; outline: as §1
Plasmodium falciparum [6] = experiment: Antimicrobial activity against Plasmodium falciparum 3D7 infected in erythrocytes assessed as schizont-stage maturation at 500 nM after 4 to 24 hrs by Giemsa-staining based microscopy relative to control; format: functional, organism-based
Plasmodium falciparum [7] = experiment: Antimicrobial activity against mid-ring stage Plasmodium falciparum 3D7 infected in erythrocytes assessed as death and disintegration of parasite at 500 nM after 16 to 24 hrs by Giemsa-staining based microscopy relative to control; format: functional, organism-based; outline: as §1
[8] = Inhibition of Plasmodium falciparum recombinant FKBP35 using Succ-Ala-Leu-Pro-Phe-pNA as substrate after 30 mins by UV-Vis spectrophotometry in presence of alpha-chymotrypsin
Homo sapiens = organism: Homo sapiens; experiment: Inhibition of human recombinant calcineurin phosphatase activity using RII phosphopeptide as substrate incubated 10 to 30 mins prior to substrate addition by spectrophotometry
[9] = Inhibition of Plasmodium vivax recombinant FKBP35 using Succ-Ala-Leu-Pro-Phe-pNA as substrate after 30 mins by UV-Vis spectrophotometry in presence of alpha-chymotrypsin
Plasmodium falciparum [10] = experiment: Antimicrobial activity against Plasmodium falciparum 3D7 infected in erythrocytes assessed as impairment of trophozoite-stage maturation at 500 nM after 8 hrs by Giemsa-staining based microscopy relative to control; format: functional, organism-based

C[C@@H]1CC[C@H]2[C@@H](C)C(=O)O[C@@H]3O[C@@]4(C)CC[C@@H]1[C@]32OO4
Activity (Plasmodium falciparum [1]): Active

O=C(NNC(=O)C12CC3CC(CC(C3)C1)C2)c1ccncc1
Activity (Plasmodium falciparum [2]): inactive
Activity (Plasmodium falciparum [3]): Active
Activity (Plasmodium falciparum [4]): Active
Activity (Plasmodium falciparum [5]): inactive
Activity (Plasmodium falciparum [6]): inactive
Activity (Plasmodium falciparum [7]): Active
IC50 [8]: 83 nM
inhibition (Homo sapiens): inactive
IC50 [9]: 75 nM
Activity (Plasmodium falciparum [10]): Active
Activity (Plasmodium falciparum [1]): inactive

O=C(NNC(=O)C12CC3CC(CC(C3)C1)C2)c1cccc2ccccc12
Activity (Plasmodium falciparum [2]): inactive
Activity (Plasmodium falciparum [6]): inactive
IC50 [8]: 49.3 nM

O=C(NNC(=O)C12CC3CC(CC(C3)C1)C2)c1ccccc1
Activity (Plasmodium falciparum [2]): inactive
Activity (Plasmodium falciparum [6]): inactive
IC50 [8]: 94.8 nM

C=CC[C@@H]1/C=C(\C)C[C@H](C)C[C@H](OC)[C@H]2O[C@@](O)(C(=O)C(=O)N3CCCC[C@H]3C(=O)O[C@H](/C(C)=C/[C@@H]3CC[C@@H](O)[C@H](OC)C3)[C@H](C)[C@@H](O)CC1=O)[C@H](C)C[C@@H]2OC
inhibition (Homo sapiens): Active

CCN(CC)CCCC(C)Nc1ccnc2cc(Cl)ccc12 (stereo not drawn)
Activity (Plasmodium falciparum [4]): Active
Activity (Plasmodium falciparum [5]): inactive
Activity (Plasmodium falciparum [7]): Active
Activity (Plasmodium falciparum [1]): inactive
